Assay results from ChEMBL document CHEMBL4033733, “Enterovirus inhibitory activity of C-8-tert-butyl substituted 4-aryl-6,7,8,9-tetrahydrobenzo[4,5]thieno[3,2-e][1,2,4]triazolo[4,3-a]pyrimidin-5(4H)-ones” (Bioorg Med Chem Lett, 2017).

Assays:
Liver [1] = experiment: Stability in rat liver microsomes assessed as compound remaining by mass spectrometry; assay type: ADME, microsome
Summary of the method: (§1)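 Phase I metabolic stability in human or rat liver microsomes, with buspirone as reference. Parent compound remaining was quantified by quantitative mass spectrometry and expressed as a percentage.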

Poliovirus 3 = experiment: Antiviral activity against human poliovirus 3 infected in human HeLa cells assessed as reduction in virus-induced cytopathicity incubated for 3 days by MTT assay; assay type: functional, cell-based; details: Enterovirus C, 72 h
Summary of the method: (§2)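 Cytopathic-effect reduction assay in HeLa cells infected with coxsackievirus B1, B3 or poliovirus 3, with pleconaril as reference. EC50 is the concentration that improves viability of infected HeLa cells by 50%. CC50 is the concentration that reduces viability of uninfected HeLa cells by 50%. SI is CC50/EC50.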

rhinovirus B14 = experiment: Antiviral activity against human rhinovirus 14 infected in human H1HeLa cells assessed as reduction in virus-induced cytopathicity incubated for 3 days by MTT assay; assay type: functional, cell-based; details: Rhinovirus B, H1-HeLa, 72 h
Summary of the method: (§3)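 H1 HeLa cells infected with rhinovirus (14, 21 or 71); EC50 is the concentration restoring 50% viability of the infected cells. Pleconaril served as reference.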

[2] = Cytotoxicity in human H1HeLa cells assessed as reduction in cell viability incubated for 3 days by MTT assay; assay type: cell-based, H1-HeLa
Summary of the method: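 Uninfected H1 HeLa cells; CC50 is the concentration lowering cell viability by 50%.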

rhinovirus A21 = experiment: Antiviral activity against human rhinovirus 21 infected in human H1HeLa cells assessed as reduction in virus-induced cytopathicity incubated for 3 days by MTT assay; assay type: functional, cell-based; details: Rhinovirus A, H1-HeLa, 72 h; summary of the method: as §3
[3] = Selectivity index, ratio of CC50 for human HeLa cells to EC50 for human coxsackievirus B3 infected in human HeLa cells; assay type: toxicity, cell-based; details: read-out: Ratio CC50/EC50; summary of the method: as §2
[4] = Selectivity index, ratio of CC50 for human HeLa cells to EC50 for human poliovirus 3 infected in human HeLa cells; assay type: toxicity, cell-based; details: read-out: Ratio CC50/EC50; summary of the method: as §2
Coxsackievirus B3 = experiment: Antiviral activity against human coxsackievirus B3 infected in human HeLa cells assessed as reduction in virus-induced cytopathicity incubated for 3 days by MTT assay; assay type: functional, cell-based; details: Enterovirus B, 72 h
Summary of the method: (§4)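 HeLa cells infected with enterovirus (coxsackievirus B1 or B3); protection from virus-induced cytopathic effect measured. EC50 is the concentration restoring 50% viability of the infected cells. Pleconaril served as reference.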

Coxsackievirus B1 = experiment: Antiviral activity against human coxsackievirus B1 infected in human HeLa cells assessed as reduction in virus-induced cytopathicity incubated for 3 days by MTT assay; assay type: functional, cell-based; details: Enterovirus B, 72 h; summary of the method: as §4
[5] = Antiviral activity against human rhinovirus 71 infected in human H1HeLa cells assessed as reduction in virus-induced cytopathicity incubated for 3 days by MTT assay; assay type: functional, cell-based, Human rhinovirus A71; details: Rhinovirus A, H1-HeLa, 72 h; summary of the method: as §3
[6] = Selectivity index, ratio of CC50 for human HeLa cells to EC50 for human coxsackievirus B1 infected in human HeLa cells; assay type: toxicity, cell-based; details: read-out: Ratio CC50/EC50; summary of the method: as §2
[7] = Cytotoxicity in human HeLa cells assessed as reduction in cell viability incubated for 3 days by MTT assay; assay type: cell-based
Summary of the method: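 Uninfected HeLa cells; CC50 is the concentration lowering cell viability by 50%.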

Liver [8] = experiment: Stability in human liver microsomes assessed as compound remaining by mass spectrometry; assay type: ADME, microsome; summary of the method: as §1

Compound	Stability (Liver [1]) [%]	EC50 (Poliovirus 3) [µM]	EC50 (rhinovirus B14) [µM]	CC50 at 72 h [2] [µM]	EC50 (rhinovirus A21) [µM]	selectivity ratio [3]	selectivity ratio [4]	EC50 (Coxsackievirus B3) [µM]	EC50 (Coxsackievirus B1) [µM]	EC50 [5] [µM]	selectivity ratio [6]	CC50 at 72 h [7] [µM]	Stability (Liver [8]) [%]
CC(C)(C)C1CCc2c(sc3c2c(=O)n(-c2ccccc2)c2nncn32)C1 (stereo unspecified)	51.5	1.95	1.7	9.6	2.5	> 11.5	> 51.2	8.65	8.85	1.6	> 11.2	> 100	63.2
CC(C)(C)C1CCc2c(sc3c2c(=O)n(-c2cccc(Cl)c2)c2nncn32)C1 (stereo unspecified)		9.63	2.1	15	> 15			> 38.3	17.8	3.8		38.3	
CC(C)(C)C1CCc2c(sc3c2c(=O)n(-c2ccc(Br)cc2)c2nncn32)C1 (stereo unspecified)		12.6	2	11	> 11			> 30.5	> 30.5	2.3		30.5	
CC1(C)CCc2c(sc3c2c(=O)n(-c2ccccc2)c2nncn32)C1		> 54.8	> 76.5	76.5	> 76.5			> 54.8	> 54.8	> 76.5		54.8	
Cc1nnc2n(-c3ccccc3)c(=O)c3c4c(sc3n12)CC(C(C)(C)C)CC4 (stereo unspecified)		> 45.1	4.3	35.9	> 35.9			> 45.1	> 45.1	4.6		45.1	
CC(C)(C)C1CCc2c(sc3c2c(=O)n(-c2ccccc2)c2nnc(S)n32)C1 (stereo unspecified)		> 45.1	10.1	40.1	19.4			> 45.1	> 45.1	9.1		45.1	
CC(C)(C)C1CCc2c(sc3c2c(=O)n(-c2ccc(C(F)(F)F)cc2)c2nncn32)C1 (stereo unspecified)		> 35.5	> 31.4	31.4	> 31.4			> 35.5	> 35.5	> 31.4		35.5	
Cc1ccccc1-n1c(=O)c2c3c(sc2n2cnnc12)CC(C(C)(C)C)CC3 (stereo unspecified)		3.44	8.8	35.4	> 35.4			9.22	9.83	10.1		39.1	
CC1CCCc2sc3c(c21)c(=O)n(-c1ccccc1)c1nncn31 (stereo unspecified)		> 100	> 100	> 100	> 100			> 100	> 100	> 100		> 100	
CC(C)(C)C1CCc2c(sc3c2c(=O)n(-c2ccccc2)c2nnc(-c4ccccc4)n32)C1 (stereo unspecified)		> 31.9	> 8.7	8.7	> 8.7			> 31.9	> 31.9	> 8.7		31.9	
CC(C)(C)C1CCc2c(sc3c2c(=O)n(-c2ccccc2Cl)c2nncn32)C1 (stereo unspecified)		1.84	2.5	20.7	14.7			16.2	19.5	3.9		26.3	
CC(C)(C)C1CCc2c(sc3c2c(=O)n(-c2cccc(Br)c2)c2nncn32)C1 (stereo unspecified)		13.2	3.5	26.3	20			> 32.9	15.6	15.9		32.9	
